Screens (PubChem)
In the library only some 3.8% were active in any assay of this set; here they are far more common.
Kir21 block – Kir2.1 (mouse) channel inhibition; P35561; HEK293-Kir2.1, FluxOR thallium flux fluorescence; hits give low values; B-score at 10 µM; 310,000 compounds, 0.85% hits; AID 1672;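 active = fluorescence ratio B-score at or below minus 3 SD of library scores, with starting-brightness B-score within 2 SD, cut at about -4.2 in these data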;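 also: channel flux triggered by added potassium and thallium sulfate stimulus; B-score of peak minus minimum fluorescence over baseline after thallium stimulus; more negative B-score means stronger Kir2.1 block with less thallium influx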
hERG protect – hERG (human) protection from proarrhythmic block; Q12809; CHO-hERG, FluxOR thallium flux, dofetilide IC70 present; activation (rescue from dofetilide block), less the hit threshold, % at 10 µM; 310,000 compounds, 0.51% hits;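 active = activation above the mean of controls blocked by dofetilide plus 5 SD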;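 also: thallium influx through hERG after potassium depolarization seen as dye fluorescence rise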
KCNQ1 block – human KCNQ1 channel inhibition. P51787. CHO-K1 KCNQ1, FluxOR thallium flux fluorescence; hits give high values. B-score at 10 µM. 310,000 compounds, 1.3% hits. AID 2642;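 active = compounds whose thallium flux B-score, printed positive for inhibition, exceeds three library SD while starting fluorescence stays within three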;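 also: channel opened by potassium depolarization with thallium stimulus after 20 min compound exposure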
KCNK9 block – human KCNK9 channel inhibition; B-score at 10 µM; AID 488922; Q9NPC2; 310,000 compounds, 1.2% hits; HEK293 KCNK9, FluxOR thallium flux fluorescence; hits give low values;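 active = ratio B-score over 3 SD below the library mean, with starting fluorescence within 5 SD of its mean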;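 also: negative B-score means less thallium flux so channel inhibition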
Target sequence (Q9NPC2 whole entry, looked up): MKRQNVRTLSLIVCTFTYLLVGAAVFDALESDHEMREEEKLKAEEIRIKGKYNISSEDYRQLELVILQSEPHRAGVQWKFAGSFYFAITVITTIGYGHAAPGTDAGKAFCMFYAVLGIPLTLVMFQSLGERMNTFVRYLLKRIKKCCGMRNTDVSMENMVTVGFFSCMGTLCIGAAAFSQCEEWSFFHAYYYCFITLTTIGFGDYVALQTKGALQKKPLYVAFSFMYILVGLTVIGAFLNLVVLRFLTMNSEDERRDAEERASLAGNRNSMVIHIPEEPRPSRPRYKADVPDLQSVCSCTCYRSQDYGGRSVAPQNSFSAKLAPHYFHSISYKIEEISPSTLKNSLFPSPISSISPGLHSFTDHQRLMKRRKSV
KCNQ1 act – potentiates or activates the human KCNQ1 potassium channel. AID 2648. B-score at 10 µM. P51787. CHO-K1 KCNQ1, thallium flux FluxOR fluorescence; hits give high values. 310,000 compounds, 0.35% hits;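 active = fluorescence ratio B-score, a plate-corrected score, at least three library SD, with initial intensity B-score within 5 SD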
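Assay system: CHO-K1 cells stably expressing KCNQ1; Medium: assay buffer with matched DMSO; Also added: K+/Tl+ depolarizing stimulus; Dosing: single dose; Timing: dye 90 min, compound 20 min, room temperature; Measured by: kinetic FluxOR thallium fluorescence, 10-s 1-Hz baseline, 110-s post-stimulus read; Read-out: peak-minus-minimum fluorescence over initial fluorescence, negative-control normalized, B-scored.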
KCNK3 block – human KCNK3 channel inhibition, primary screen; CHO-KCNK3 thallium flux, FluxOR fluorescence; hits give low values; B-score at 10 µM; O14649; 340,000 compounds, 0.84% hits;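 active = B-score under library mean minus 4 SD, starting fluorescence ratio at most library mean plus 5 SD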;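 also: more negative B-score means stronger inhibition of thallium flux through KCNK3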
A number is an active result; - = inactive; . = no result shown; ! = a repeat was not active.

SMILES	Kir21 block	hERG protect	KCNQ1 block	KCNK9 block	KCNQ1 act	KCNK3 block
O=C(c1ccccc1O)N1N=C(c2ccccc2)CC1(O)C(F)(F)F (configuration not stated)	-	-	6	-	-	-
CCN(CCN(C)C)C(=O)C1CCN(S(=O)(=O)c2c(C)noc2/C=C/c2ccccc2F)CC1	-5.02	-	-	-	-	-
O=C1C(SCCO)=C(SCCO)C(=O)c2ccccc21	.	.	.	.	.	-15
O=C(NC1CCS(=O)(=O)C1)c1cccc(S(=O)(=O)N2CCCC2)c1 (configuration not stated)	-	-	-	-	-	-
CN(c1ccc(F)cc1)S(=O)(=O)c1ccc(Cl)c(C(=O)NCC2(N3CCOCC3)CCCCC2)c1	.	.	.	.	.	-
CN(C)c1nnnn1-c1ccccc1Oc1ncc(C(F)(F)F)cc1Cl	-	-	-	-	-	-
CC(Sc1cccc[n+]1[O-])C(=O)NC1CCCCC1C (configuration not stated)	.	.	.	.	.	-
COc1ccc(-c2nc(SCc3ccccc3)n(S(C)(=O)=O)n2)cc1	-	-	-	-	-	-
CCOc1cccc(=O)c2c(C)n(-c3ccc(C(=O)O)cc3)c(C)c12	-	4.8	-	-	-	-
O=C(CCNS(=O)(=O)c1ccccc1)NCC1CCCCC1	.	.	.	.	.	-
Cc1cc(N/N=C/c2c[nH]c3ccccc23)c2ccccc2n1	-	-	-	-	-	-
COc1ccc(/C=N/NC(=O)c2cc(C34CC5CC(CC(C5)C3)C4)[nH]n2)cc1O	-	-	6	-	-	-
COc1ccc(NC(=S)N(CCc2c(C)[nH]c3ccc(C)cc23)Cc2ccco2)cc1	-	-	-	-	-	-
CC(=O)Nc1ccc(S(=O)(=O)Nc2cccc(-n3c(C)nc4ccccc4c3=O)c2)cc1	-	-	-	-	-	-
COC(=O)c1ccc(-c2csc(NC(=O)C3=COCCO3)n2)cc1	-	-	-	-	-	-
CCN(CC)CCN(C(=O)c1ccc2c(c1)CCCC2)c1nc2ccc(OC)cc2s1	-	-	12	-	-	-
CC(Oc1ccc([N+](=O)[O-])cc1)C(=O)NCC1CCCO1 (configuration not stated)	-	-	-	-	-	-
CC(=O)c1ccc(NC(=O)c2ccc3nc(-c4ccco4)c(-c4ccco4)nc3c2)cc1	-	-	-	-	-	-11.3
Cc1ccc(NC(=O)C(c2ccccc2)c2ccccc2)c(O)c1	-	-	-	-7.8	-	-
O=C(Nc1ccnn1C1CCN(C(=O)CCc2ccc(F)cc2)CC1)C1CCOC1 (configuration not stated)	-	-	-	-	-	-
O=C(N/N=C\c1cn(-c2ccccc2)nc1-c1ccccc1)c1ccc(Br)o1	-	-	13	-7.13	-	-
Clc1ccc(-c2ccc(CNCC3CCCO3)o2)cc1 (configuration not stated)	-	-	-	-	-	-
CCS(=O)(=O)C1=NN2C(=N)/C(=C\c3ccc(OC(=O)c4ccco4)c(Br)c3)C(=O)N=C2S1	-6.14	-	-	-	-	.
CC(C)NS(=O)(=O)c1ccc(NC(=O)C(C)Oc2ccc(C(=O)c3ccccc3)cc2)cc1 (configuration not stated)	-	-	-	-	12	-
CC(=O)Nc1cccc(-c2nnc(-c3ccccc3)o2)c1	-	-	-	-	-	-
SMILES	Kir21 block	hERG protect	KCNQ1 block	KCNK9 block	KCNQ1 act	KCNK3 block
CC(=O)C1=C(C)NC(=S)NC1c1cc([N+](=O)[O-])ccc1O (configuration not stated)	-	-	-	-	-	-
Cc1cccc(NC(=S)c2nc3ccccc3s2)c1	-	43	-	-	10	-
O=C(NCC(c1ccco1)N1CCc2ccccc2C1)c1ccc(Cl)c([N+](=O)[O-])c1 (configuration not stated)	-	-	6	-	-	-
CCOC(=O)c1nn(-c2ccc(Cl)cc2Cl)c(=N)c(C#N)c1C	-	-	6	-	-	.
COc1ccc(S(=O)(=O)Nc2cccc3c2O[C@H](CN(C)C(=O)Nc2ccc4c(c2)OCO4)[C@@H](C)CN([C@H](C)CO)C3=O)cc1	.	.	.	.	.	-
COC(=O)c1ccc(NC(=O)C(OC)c2ccccc2)cc1 (configuration not stated)	-	-	-	-	-	-
O=C(NCc1ccc2c(c1)OCO2)c1cccc(F)c1	-	-	-	-	-	-
CCOc1ccc(S(=O)(=O)Oc2ccc3ccccc3c2)cc1	-	-	6	-	-	-
CCC(=O)N1CCN(c2ccc(NC(=O)c3cc4ccccc4o3)cc2Cl)CC1	-	-	-	-	-	-
Cc1cc(OCC(=O)NNC(=S)NC(=O)c2cccs2)ccc1Cl	-	-	-	-	15	-
C=CCNCC(=O)N1N=C(c2ccc3ccccc3c2)CC1c1ccc(OC)cc1 (configuration not stated)	-4.32	-	-	-	-	-
O=C1/C(=C/c2ccc(N3CCOCC3)o2)SC(=Nc2ccccc2)N1CCc1c[nH]c2ccccc12	-	-	7	-	-	-
CCCCN1CC(=O)N2[C@H]3c4ccc(OC)cc4OC[C@@H]3[C@H](C(=O)OCC)[C@]2(C)C1=O	.	.	.	.	.	-
Cc1[nH][nH]c(=O)c1C(c1ccc(-c2cccc(C(=O)O)c2)o1)c1c(C)[nH][nH]c1=O	-	-	-	-	-	-
O=C(CN1CCCCC1)Nc1ccc(S(=O)(=O)c2ccc(NC(=O)CN3CCCCC3)cc2)cc1	.	.	.	.	.	-
Cc1onc(-c2ccccc2Cl)c1C(O)c1ccc(F)cc1 (configuration not stated)	-	-	-	-	-	-
CCC(=O)NCCCCCCNC(=O)CC	-	6.9	-	-	-	-
COc1ccc(C(=O)Nc2oc(-c3ccccc3)c(-c3ccccc3)c2C#N)cc1	-	-	7	-	-	-
CC(C)(C)C(=O)Nc1cccc(OC(F)(F)C(F)Cl)c1 (configuration not stated)	-	-	-	-6.95	-	-
CC(C)NC(=O)CSc1nc(Cc2cccs2)nc2ccccc12	-4.6	-	-	-	-	-
Cc1onc(-c2ccc(Cl)cc2Cl)c1-c1csc(N/N=C/c2ccccc2Cl)n1	-	-	-	-	-	-
Clc1ccc(CSc2nnc(-c3cccnc3)n2Cc2ccco2)c(Cl)c1	-4.3	-	-	-	-	-
COCCN(CCOC)Cc1c(O)ccc2c3c(c(=O)oc12)CCC3	-	-	-	-7.1	-	-
CCCCCCCCCCCCCCCC[n+]1ccccc1	.	.	.	.	.	-11!
CCOC(=O)c1sc2nc(C)[nH]c(=S)c2c1C	-	-	-	-	40	-
CNc1nc(C)cc(C)c1S(=O)(=O)c1ccc(C)cc1	-5.8	-	-	-	-	-
CC[C@@H]1CCCCc2ccccc2[C@H](C(=O)C[C@H](O)CC(C)=O)OC1=O	.	.	.	.	.	-
CCC1(c2ccccc2)NC(=S)N(c2ccc(C)c(C)c2)N1 (configuration not stated)	-	47	-	-	91	-
COc1ccc(NC(=O)CSc2nnc(N)s2)cc1S(=O)(=O)N1CCCCC1	.	.	.	.	.	-
Cc1cc(OCC(=O)OCC(=O)N(C)C2CCS(=O)(=O)C2)ccc1Cl (configuration not stated)	.	.	.	.	.	-
